Measurements: ChEMBL document CHEMBL1141180, “Synthesis and antiviral activity of helioxanthin analogues” (J Med Chem, 2005)

Tests used:
[1] = Effective concentration to inhibit 50% of human immunodeficiency virus replication in a cell culture model; assay type: functional
Human gammaherpesvirus 4 = assay: Effective concentration to inhibit 50% of epstein Barr virus replication in a cell culture model; assay type: functional, organism-based
Human alphaherpesvirus 1 = assay: Effective concentration to inhibit 50% of herpes simplex virus type 1 replication in a cell culture model; assay type: functional, organism-based
MT2 = assay: Cytotoxicity against MT-2 cell lines of human; assay type: functional; details: read-out: ID50 (the source's name)
Human alphaherpesvirus 2 = assay: Effective concentration to inhibit 50% of herpes simplex virus type 2 replication in a cell culture model; assay type: functional, organism-based
CCRF-CEM = assay: Cytotoxicity against CEM cell lines of human; assay type: functional; details: read-out: ID50 (the source's name)
Hepatitis B virus = assay: Effective concentration to inhibit 50% of hepatitis B virus replication in a cell culture model; assay type: functional, organism-based
Hepatitis C virus = assay: Effective concentration to inhibit 50% of hepatitis C virus replication in a cell culture model; assay type: functional, organism-based, Hepacivirus hominis
Summary of the method: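 HCV replicon Huh-Luc/neo cells grown to confluence, then treated with varying drug concentrations in DMEM with 10% dFBS for 3 days. Medium was removed and cells lysed in passive lysis buffer, shaken 15 min at room temperature. Lysate was mixed with luciferase substrate and luminescence read immediately as the measure of replicon activity.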

[2] = Effective concentration to inhibit 50% of cytomegalovirus (CMV) replication in a cell culture model; assay type: functional

| SMILES | EC50 [1] [µM] | EC50 (Human gammaherpesvirus 4) [µM] | EC50 (Human alphaherpesvirus 1) [µM] | IC50 (MT2) [µM] | EC50 (Human alphaherpesvirus 2) [µM] | IC50 (CCRF-CEM) [µM] | EC50 (Hepatitis B virus) [µM] | EC50 (Hepatitis C virus) [µM] | EC50 [2] [µM] |
| --- | --- | --- | --- | --- | --- | --- | --- | --- | --- |
| COc1ccc(-c2c3c(cc4ccc5c(c24)OCO5)C(=O)NC3)cc1OC | > 16 | > 20 | 0.6 | 16 | 0.5 | 5 | > 10 | 3 | – |
| O=C1NC(=O)c2c1cc1ccc3c(c1c2-c1ccc2c(c1)OCO2)OCO3 | – | – | – | – | – | – | > 10 | – | – |
| CC(=O)NN1Cc2cc3ccc4c(c3c(-c3ccc5c(c3)OCO5)c2C1=O)OCO4 | > 25 | > 20 | 17 | 25 | 40 | 32 | 0.03 | > 10 | – |
| Nc1ccn([C@H]2CC[C@@H](CO)O2)c(=O)n1 [ZALCITABINE] | 0.8 | – | – | 70 | – | 5 | – | – | – |
| O=C(O)c1cc2c(Cl)cc3c(c2c(-c2ccc4c(c2)OCO4)c1CO)OCO3 | > 60 | > 20 | > 50 | 60 | > 20 | > 100 | > 10 | > 10 | > 20 |
| COc1ccc(-c2c(C(=O)O)c(C(N)=O)cc3ccc4c(c23)OCO4)cc1OC | > 10 | > 20 | 0.8 | 10 | > 3 | 3 | 0.8 | 3 | – |
| COC(=O)c1cc2ccc3c(c2c(-c2ccc4c(c2)OCO4)c1C(=O)OC)OCO3 | > 28 | > 20 | > 50 | 28 | > 50 | 50 | > 20 | 10 | – |
| O=C1OCc2c1cc1c(Br)cc3c(c1c2-c1ccc2c(c1)OCO2)OCO3 | > 100 | > 15 | > 50 | > 100 | > 50 | 100 | > 40 | > 10 | – |
| O=C1c2cc3ccc4c(c3c(-c3ccc5c(c3)OCO5)c2C(=O)N1CCCO)OCO4 | > 22 | > 5 | > 30 | 22 | > 30 | 27 | > 20 | > 10 | 8.1 |
| O=C1OCc2c1cc1c(I)cc3c(c1c2-c1ccc2c(c1)OCO2)OCO3 | > 80 | > 10 | > 25 | 80 | > 25 | 70 | > 20 | > 10 | – |
| CN(C)C(=O)c1cc2ccc3c(c2c(-c2ccc4c(c2)OCO4)c1C(=O)O)OCO3 | > 70 | > 20 | > 50 | 70 | > 50 | 76 | > 10 | > 10 | – |
| O=C(OCc1ccccc1)c1cc2ccc3c(c2c(-c2ccc4c(c2)OCO4)c1COCc1ccccc1)OCO3 | > 100 | > 20 | > 50 | 100 | > 50 | 50 | > 10 | 10 | – |
| O=c1[nH][nH]c(=O)c2c(-c3ccc4c(c3)OCO4)c3c4c(ccc3cc12)OCO4 | 2.7 | > 25 | 1.4 | 16 | 1.4 | 50 | 0.03 | > 10 | – |
| CCOC(=O)c1c(C(=O)OCC)c(-c2ccc3c(c2)OCO3)c2c3c(ccc2c1OC)OCO3 | > 24 | > 20 | > 50 | 24 | > 50 | > 100 | > 20 | > 10 | – |
| CC(=O)NN1Cc2c(cc3ccc4c(c3c2-c2ccc3c(c2)OCO3)OCO4)C1=O | > 7 | 13 | 5 | 7 | 10 | 40 | > 20 | > 10 | – |
| NC(=O)c1cc2ccc3c(c2c(-c2ccc4c(c2)OCO4)c1C(N)=O)OCO3 | > 100 | > 20 | > 50 | > 100 | > 50 | > 100 | > 10 | > 10 | – |
| CNC(=O)c1cc2ccc3c(c2c(-c2ccc4c(c2)OCO4)c1C(=O)O)OCO3 | > 26 | > 20 | 12 | 26 | > 25 | 29 | > 10 | > 10 | – |
| COc1ccc(-c2c3c(cc4ccc5c(c24)OCO5)C(=O)NC3=O)cc1OC | – | – | – | – | – | – | 0.8 | – | – |
